Assay results from ChEMBL document CHEMBL1649516, “Pyrazolopyrimidinediones are selective agents for Helicobacter pylori that suppress growth through inhibition of glutamate racemase (MurI)” (2009).
≈ marks a conversion by molar mass, not a printed value. Calls of active or inactive are those of the source. The rule behind the calls is not given here.

Key:
[1] = target: T1, Glutamate racemase (Helicobacter pylori (strain ATCC 700392 / 26695) (Campylobacterpylori)) (UniProt P56068); experiment: Inhibition of MurI in flaA mutant Helicobacter pylori Hp80.2 overexpressing MurI gene assessed as microbial growth inhibition by CLSI M100-S13 method
T1 sequence (whole entry): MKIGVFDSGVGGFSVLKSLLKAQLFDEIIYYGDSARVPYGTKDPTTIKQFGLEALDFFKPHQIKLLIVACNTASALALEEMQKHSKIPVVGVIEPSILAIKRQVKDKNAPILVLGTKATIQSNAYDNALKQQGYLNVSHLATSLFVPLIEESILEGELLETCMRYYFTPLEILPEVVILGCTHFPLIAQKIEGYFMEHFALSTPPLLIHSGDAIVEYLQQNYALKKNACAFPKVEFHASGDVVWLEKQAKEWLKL
Outline: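 MIC against H. pylori Hp80.2, a strain built in the wild-type ARHp80 background by replacing flaA with a murI expression construct (pSM116) so that flaA-promoter-driven MurI is overexpressed, confirmed by PCR, sequencing and Western blot. The comparison strain is isogenic Hp80.1, which carries the empty construct. Compounds were dissolved in DMSO, 2% final, with 2% DMSO as control.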

Helicobacter pylori [2] = experiment: Antibacterial activity against HefC-deficient Helicobacter pylori ARHp80 by CLSI M100-S13 method; type: functional
Outline: (§1)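 MICs for H. pylori, C. coli and C. jejuni were determined by a previously described susceptibility method. Compounds were in DMSO at 2% final, and 2% DMSO served as the control.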

Helicobacter pylori [3] = experiment: Antibacterial activity against Helicobacter pylori SS1 by CLSI M100-S13 method; type: functional; outline: as §1
Helicobacter pylori [4] = experiment: Antibacterial activity against Helicobacter pylori ARHp80 by CLSI M100-S13 method; type: functional; outline: as §1
Escherichia coli = experiment: Antibacterial activity against Escherichia coli by CLSI M100-S13 method; type: functional
Outline: (§2)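 Broth MICs were run per CLSI guidelines. Compounds were dissolved in DMSO at 2% final concentration, and 2% DMSO alone served as the control.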

Staphylococcus aureus = experiment: Antibacterial activity against Staphylococcus aureus by CLSI M100-S13 method; type: functional; outline: as §2
Enterococcus faecium = experiment: Antibacterial activity against Enterococcus faecium ATCC 19434 by CLSI M100-S13 method; type: functional; outline: as §2
Streptococcus pneumoniae = experiment: Antibacterial activity against Streptococcus pneumoniae NCTC 7466 by CLSI M100-S13 method; type: functional; settings: NCTC7466; outline: as §2
Haemophilus influenzae = experiment: Antibacterial activity against Haemophilus influenzae ATCC 51907 by CLSI M100-S13 method; type: functional; outline: as §2
Moraxella catarrhalis = experiment: Antibacterial activity against Moraxella catarrhalis ATCC 43617 by CLSI M100-S13 method; type: functional; outline: as §2
Helicobacter pylori [5] = experiment: Induction of morphological changes in Helicobacter pylori by phase contrast microscopy; type: functional, organism-based
Outline: (§3)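 H. pylori was grown at 37°C in brucella broth with 5% fetal calf serum under microaerophilic gas (5% O2, 10% CO2, 85% N2), then examined for cell shape by phase-contrast microscopy.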

Bacteroides fragilis = experiment: Antibacterial activity against Bacteroides fragilis ATCC 25285 by CLSI M11-S13 broth microdilution method; type: functional
Outline: (§4)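 Anaerobic MICs run by CLSI broth microdilution guidelines for Bacteroides fragilis. Compounds were dissolved in DMSO at 2% final in all wells, and 2% DMSO served as the solvent control.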

Fusobacterium mortiferum = experiment: Antibacterial activity against Fusobacterium mortiferum clinical isolate by CLSI M100-S13 method; type: functional; outline: as §4
Campylobacter jejuni = experiment: Antibacterial activity against Campylobacter jejuni ATCC 33560 by CLSI M100-S13 method; type: functional; outline: as §1
Lactobacillus jensenii = experiment: Antibacterial activity against Lactobacillus jensenii clinical isolate by CLSI M100-S13 method; type: functional
[6] = target: T1, Glutamate racemase (Helicobacter pylori (strain ATCC 700392 / 26695) (Campylobacterpylori)); experiment: Inhibition of MurI in Helicobacter pylori assessed as morphological change at 2 times MIC by phase contrast microscopy; outline: as §3
[7] = tested on: Fusobacterium necrophorum; experiment: Antibacterial activity against Fusobacterium necrophorum clinical isolate by CLSI M100-S13 method; type: functional; outline: as §4
[8] = tested on: Prevotella melaninogenica; experiment: Antibacterial activity against Prevotella melaninogenica clinical isolate by CLSI M100-S13 method; type: functional; outline: as §4
Campylobacter coli = experiment: Antibacterial activity against Campylobacter coli ATCC 33559 by CLSI M100-S13 method; type: functional; outline: as §1
Clostridioides difficile = experiment: Antibacterial activity against Clostridium difficile clinical isolate by CLSI M100-S13 method; type: functional; outline: as §4
[9] = tested on: Bacteroides thetaiotaomicron; experiment: Antibacterial activity against Bacteroides thetaiotaomicron clinical isolate by CLSI M100-S13 method; type: functional; outline: as §4

SMILES	MIC [1]	MIC (Helicobacter pylori [2])	MIC (Helicobacter pylori [3])	MIC (Helicobacter pylori [4])	MIC (Escherichia coli)	MIC (Staphylococcus aureus)	MIC (Enterococcus faecium)	MIC (Streptococcus pneumoniae)	MIC (Haemophilus influenzae)	MIC (Moraxella catarrhalis)	also measured
C#CCn1c(=O)c2c(-c3cc(C#N)cn3C)n(Cc3cc(C#N)nc4ccc(Cl)cc34)nc2n(CC2CC2)c1=O	> 64 µg/mL	0.5 µg/mL (≈ 0.911 µM)	2 µg/mL (≈ 3.64 µM)	1 µg/mL (≈ 1.82 µM)	> 64 µg/mL	> 64 µg/mL	–	–	–	–	–
CC(C)Cn1c(=O)n(C)c(=O)c2c(-c3ccncc3)n(Cc3cccc4ccccc34)nc21	8 µg/mL (≈ 18.2 µM)	1 µg/mL (≈ 2.28 µM)	4 µg/mL (≈ 9.1 µM)	4 µg/mL (≈ 9.1 µM)	> 64 µg/mL	> 64 µg/mL	> 64 µg/mL	> 64 µg/mL	> 64 µg/mL	> 64 µg/mL	–
CONC(=O)c1cc(-c2c3c(=O)n(C)c(=O)n(CC4CC4)c3nn2Cc2c[nH]c3ccc(C)cc23)n(C)c1	–	0.25 µg/mL (≈ 0.485 µM)	16 µg/mL (≈ 31 µM)	16 µg/mL (≈ 31 µM)	> 64 µg/mL	> 64 µg/mL	> 32 µg/mL	> 32 µg/mL	> 32 µg/mL	> 32 µg/mL	–
C#CCn1c(=O)c2c(-c3cncn3C)n(Cc3ccnc4ccc(Cl)cc34)nc2n(CC2CC2)c1=O	8 µg/mL (≈ 16 µM)	0.25 µg/mL (≈ 0.5 µM)	2 µg/mL (≈ 4 µM)	1 µg/mL (≈ 2 µM)	> 64 µg/mL	> 64 µg/mL	–	–	–	–	–
CN(C)[C@@H]1C(O)=C(C(N)=O)C(=O)[C@@]2(O)C(O)=C3C(=O)c4c(O)cccc4[C@@](C)(O)[C@H]3C[C@@H]12 [TETRACYCLINE]	0.13 µg/mL (≈ 0.293 µM)	0.015 µg/mL (≈ 0.0338 µM)	0.25 µg/mL (≈ 0.563 µM)	0.13 µg/mL (≈ 0.293 µM)	–	–	–	–	–	–	Activity (Helicobacter pylori [5]): Active
Cn1cc(C#N)cc1-c1c2c(=O)n(C)c(=O)n(CC3CC3)c2nn1Cc1ccnc2ccc(Cl)cc12	4 µg/mL (≈ 8 µM)	0.25 µg/mL (≈ 0.5 µM)	1 µg/mL (≈ 2 µM)	0.5 µg/mL (≈ 1 µM)	> 64 µg/mL	> 64 µg/mL	–	–	–	–	MIC (Bacteroides fragilis): > 64 µg/mL; MIC (Fusobacterium mortiferum): > 64 µg/mL; MIC (Campylobacter jejuni): > 64 µg/mL; MIC (Lactobacillus jensenii): > 64 µg/mL; Activity [6]: Non-toxic; MIC [7]: > 64 µg/mL; MIC [8]: > 64 µg/mL; MIC (Campylobacter coli): > 64 µg/mL; MIC (Clostridioides difficile): > 64 µg/mL; MIC [9]: > 64 µg/mL
Cn1cc([S+](C)[O-])cc1-c1c2c(=O)n(C)c(=O)n(CC3CC3)c2nn1Cc1ccnc2ccc(Cl)cc12 (configuration not stated)	16 µg/mL (≈ 29.8 µM)	0.25 µg/mL (≈ 0.466 µM)	16 µg/mL (≈ 29.8 µM)	8 µg/mL (≈ 14.9 µM)	> 64 µg/mL	> 64 µg/mL	> 64 µg/mL	> 64 µg/mL	> 64 µg/mL	> 64 µg/mL	–
